Laboratory results taken from ChEMBL document CHEMBL1154191, “Evaluation of spirocyclic 3-(3-fluoropropyl)-2-benzofurans as sigma1 receptor ligands for neuroimaging with positron emission tomography” (J Med Chem, 2009).

Experiments:
Spleen = assay: Biodistribution in CD1 mouse spleen assessed per gram of wet tissue at 400 to 600 kBq, iv after 120 mins post-injection by gamma counting; format: ADME, organism-based; settings: in vivo, 2 h
Outline: (§1)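 Female CD-1 mice (~8-12 weeks, 20-28 g), habituated ≥48 h and fasted 24 h with water available. The [18F] tracer (>150 GBq/μmol at end of synthesis) was given in 200 μL saline into the tail vein of conscious animals. At each time point, n=4-5, mice were anaesthetised, blood and urine sampled, then killed by cervical dislocation. Organs were weighed and γ-counted, and values calculated as % ID/g wet tissue.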

[1] = Chemical stability assessed as occurrence of defluorination by radio-TLC and analytical radio-HPLC; format: physicochemical
Lung = assay: Biodistribution in CD1 mouse lung assessed per gram of wet tissue at 400 to 600 kBq, iv after 60 mins post-injection by gamma counting; format: ADME, organism-based; settings: in vivo, 1 h; outline: as §1
Liver = assay: Biodistribution in CD1 mouse liver assessed per gram of wet tissue at 400 to 600 kBq, iv after 60 mins post-injection by gamma counting; format: ADME, organism-based; settings: in vivo, 1 h; outline: as §1
[2] = Drug uptake in CD1 mouse adrenal gland at 400 to 600 kBq, iv after 120 mins post-injection by gamma counting relative to initial uptake; format: ADME, organism-based; settings: in vivo, 2 h
Outline: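 Organ % ID/g was measured by γ-counting after tail-vein injection of 400-600 kBq [18F] tracer in saline to fasted female CD-1 mice (n=4-5 per time). The 120 min pi value is expressed relative to the initial (5 min pi) uptake.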

Muscle tissue [3] = assay: Biodistribution in CD1 mouse muscle assessed per gram of wet tissue at 400 to 600 kBq, iv after 60 mins post-injection by gamma counting in presence of 1 mg/kg, ip sigma 1/sigma 2 receptor antagonist haloperidol treated before compound addition; format: organism-based; set-up: route intravenous; settings: in vivo, 1 h
Outline: (§2)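 They were killed at 60 min pi, and organs were weighed and γ-counted as % ID/g wet tissue. Comparison with controls used Student's t test (independent, two-tailed).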

Pancreas [4] = assay: Biodistribution in CD1 mouse pancreas assessed per gram of wet tissue at 400 to 600 kBq, iv after 120 mins post-injection by gamma counting; format: ADME, organism-based; settings: in vivo, 2 h; outline: as §1
[5] = Biodistribution in CD1 mouse gonad assessed per gram of wet tissue at 400 to 600 kBq, iv after 5 mins post-injection by gamma counting; format: ADME, organism-based; settings: in vivo
Outline: (§3)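 Female CD-1 mice (~8-12 weeks, 20-28 g) were fasted 24 h with free water. Conscious mice got 400-600 kBq [¹⁸F] tracer in saline by tail vein. At 5, 30, 60 or 120 min (n=4-5 per time) they were anesthetized, blood and urine sampled, then killed by cervical dislocation. Organs were weighed and γ-counted, giving % ID/g wet tissue.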

[6] = Biodistribution in CD1 mouse gonad assessed per gram of wet tissue at 400 to 600 kBq, iv after 120 mins post-injection by gamma counting; format: ADME, organism-based; settings: in vivo, 2 h; outline: as §3
Brain = assay: Biodistribution in CD1 mouse brain assessed per gram of wet tissue at 400 to 600 kBq, iv after 30 mins post-injection by gamma counting; format: ADME, organism-based; settings: in vivo, 0.5 h; outline: as §3
Stomach = assay: Biodistribution in CD1 mouse stomach assessed per gram of wet tissue at 400 to 600 kBq, iv after 60 mins post-injection by gamma counting; format: ADME, organism-based; settings: in vivo, 1 h; outline: as §1
Blood [7] = assay: Biodistribution in CD1 mouse blood assessed per gram of wet tissue at 400 to 600 kBq, iv after 5 mins post-injection by gamma counting; format: ADME, organism-based; settings: in vivo; outline: as §3
[8] = Ratio of drug level in cerebellum to plasma in CD1 mouse at 400 to 600 kBq, iv after 60 mins post-injection in presence of 1 mg/kg, ip sigma 1/sigma 2 receptor antagonist haloperidol treated before compound addition; format: organism-based; set-up: route intravenous
Outline: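 Killed 60 min pi; blood and cerebellum weighed, γ-counted as % ID/g wet tissue, ratio derived; Student's two-tailed t test versus untreated controls.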

Blood [9] = assay: Biodistribution in CD1 mouse blood assessed per gram of wet tissue at 400 to 600 kBq, iv after 30 mins post-injection by gamma counting; format: ADME, organism-based; settings: in vivo, 0.5 h; outline: as §3
Femur [10] = assay: Biodistribution in CD1 mouse femur assessed per gram of wet tissue at 400 to 600 kBq, iv after 30 mins post-injection by gamma counting; format: ADME, organism-based; settings: in vivo, 0.5 h; outline: as §3
Femur [11] = assay: Biodistribution in CD1 mouse femur assessed per gram of wet tissue per gram of wet tissue at 400 to 600 kBq, iv after 60 mins post-injection by gamma counting in presence of 1 mg/kg, ip sigma 1/sigma 2 receptor antagonist haloperidol treated before compound addition; format: organism-based; set-up: dose 1 mg/kg, route intravenous; settings: in vivo, 1 h
Outline: (§4)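 Blocking arm in fasted female CD-1 mice (n=5). […] Animals were killed at 60 min post-injection, and organs were weighed and γ-counted as % ID/g wet tissue. Percent change was taken against the 60 min control group, with two-tailed unpaired Student's t test.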

Kidney = assay: Biodistribution in CD1 mouse kidney assessed per gram of wet tissue at 400 to 600 kBq, iv after 120 mins post-injection by gamma counting; format: ADME, organism-based; settings: in vivo, 2 h; outline: as §3
[12] = Biodistribution in CD1 mouse urine assessed as per gram of wet bladder at 400 to 600 kBq, iv after 120 mins post-injection by gamma counting; format: ADME, organism-based; settings: in vivo, 2 h; outline: as §1
Mus musculus = assay: Plasma concentration in CD1 mouse assessed per gram of wet tissue at 400 to 600 kBq, iv after 5 mins post-injection by gamma counting; format: ADME, organism-based; settings: in vivo
Outline: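 Female CD-1 mice (~8-12 weeks, 20-28 g), fasted 24 h with free access to water. 400-600 kBq [18F] tracer in 200 μL saline given by tail vein to conscious mice. At 5, 30, 60 or 120 min pi (n=4-5 per time) mice anaesthetised, blood taken, then euthanised. Samples weighed, γ-counted, %ID/g wet tissue calculated.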

Femur [13] = assay: Biodistribution in CD1 mouse femur assessed per gram of wet tissue at 400 to 600 kBq, iv after 120 mins post-injection by gamma counting; format: ADME, organism-based; settings: in vivo, 2 h; outline: as §3
[14] = Biodistribution in CD1 mouse adrenal gland assessed per gram of wet tissue at 400 to 600 kBq, iv after 30 mins post-injection by gamma counting; format: ADME, organism-based; settings: in vivo, 0.5 h; outline: as §3
Cerebellum = assay: Biodistribution in CD1 mouse cerebellum assessed per gram of wet tissue at 400 to 600 kBq, iv after 60 mins post-injection by gamma counting in presence of 1 mg/kg, ip sigma 1/sigma 2 receptor antagonist haloperidol treated before compound addition; format: organism-based; set-up: dose 1 mg/kg, route intravenous; settings: in vivo, 1 h; outline: as §4
Pancreas [15] = assay: Biodistribution in CD1 mouse pancreas assessed per gram of wet tissue at 400 to 600 kBq, iv after 60 mins post-injection by gamma counting in presence of 1 mg/kg, ip sigma 1/sigma 2 receptor antagonist haloperidol treated before compound addition; format: organism-based; set-up: route intravenous; settings: in vivo, 1 h; outline: as §2
Intestine = assay: Biodistribution in CD1 mouse intestine assessed per gram of wet tissue at 400 to 600 kBq, iv after 120 mins post-injection by gamma counting; format: ADME, organism-based; settings: in vivo, 2 h; outline: as §3
Muscle tissue [16] = assay: Biodistribution in CD1 mouse muscle assessed per gram of wet tissue at 400 to 600 kBq, iv after 120 mins post-injection by gamma counting; format: ADME, organism-based; settings: in vivo, 2 h; outline: as §1
[17] = Ratio of drug level in cerebellum to plasma in CD1 mouse at 400 to 600 kBq, iv after 5 mins post-injection; format: ADME, organism-based
Outline: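 Female CD-1 mice (~8-12 weeks, 20-28 g), fasted 24 h with free water; 400-600 kBq tracer in 200 μL saline by tail vein into conscious animals. Killed at set times pi (n=4-5 per time); blood and organs weighed, γ-counted, expressed as % ID/g wet tissue; ratio from cerebellum and plasma uptake.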

Compound: [18F]CCCC1OC2(CCN(Cc3ccccc3)CC2)c2ccccc21 (stereo unspecified)
- Drug uptake (Spleen): 4.65 %ID
- Stability [1]: Stable
- Drug uptake (Lung): 4.64 %ID
- Drug uptake (Liver): 3.24 %ID
- Drug uptake [2]: > 70%
- Drug uptake (Muscle tissue [3]): 0.9 %ID
- Drug uptake (Pancreas [4]): 10.5 %ID
- Drug uptake [5]: 3.4 %ID
- Drug uptake [6]: 4.16 %ID
- Drug uptake (Brain): 3.18 %ID
- Drug uptake (Stomach): 3.17 %ID
- Drug uptake (Blood [7]): 1.44 %ID
- Kp at 1 h [8]: 1
- Drug uptake (Blood [9]): 0.56 %ID
- Drug uptake (Femur [10]): 3.79 %ID
- Drug uptake (Femur [11]): 4.27 %ID
- Drug uptake (Kidney): 3.68 %ID
- Drug uptake [12]: 49.2 %ID
- Drug uptake (Mus musculus): 1.85 %ID
- Drug uptake (Femur [13]): 6.64 %ID
- Drug uptake [14]: 7.63 %ID
- Drug uptake (Cerebellum): 0.63 %ID
- Drug uptake (Pancreas [15]): 3.05 %ID
- Drug uptake (Intestine): 9.03 %ID
- Drug uptake (Muscle tissue [16]): 0.97 %ID
- Kp at 5 min [17]: 2.49
